Most compounds without a hit are left out; they make up all but 1.9% or so of the library.
697 NFkB inh – inhibitors of PMA/ionomycin-induced NF-kB reporter, 697 cells, primary screen, B-cell NF-kB inhibitor project, cell-based, luminescence, uHTS; inhibition, % at 4 µM; 697 B-cell NF-kB luciferase reporter, 16 h; hit rate 0.33% among 330,000; in the data active = inhibition above about 35%
aSyn 5UTR inh – MLPCN primary screen, SNCA 5' untranslated region; hit rate 0.82% among 300,000; inhibition, % (tested at 7.5 µM); AID 1813, 2009; alpha-synuclein 5'UTR reporter, inhibitor activity; in the data active = inhibition above about 60%; inconclusive = no clear call, values can overlap the other calls;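 also: H4 neuroglioblastoma cells stably carrying SNCA 5'UTR luciferase fusion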
Hep lipid drop – inhibitors of hepatocyte lipid droplet formation, primary screen, imaging, high-throughput imaging, BODIPY stain; AML12 mouse hepatocytes, oleate lipid droplets; inhibition, % at 6.5 µM; hit rate 0.4% among 240,000; AID 1656, 2009;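 active = lipid droplet intensity inhibited by at least 50%, with more than 500 cells counted; inconclusive = wells with under 300 cells, treated as cytotoxic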
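Technique: fluorescence imaging, 20x objective, two fields per well / Assay system: AML12 hepatocytes (mouse) / Measure: % inhibition of lipid droplet signal / Doses: 6.5 µM single-point dosing / Incubation: overnight exposure / Reagent: 100 µM oleic acid challenge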
TAG inh – inhibitors of triacylglycerol accumulation, primary screen, cell-based, uHTS, fluorescence, H9c2. H9c2 cells, Nile Red lipid (TAG) fluorescence; cells loaded with 200 µM oleic acid. hit rate 0.66% among 230,000. inhibition, % at 12.5 µM;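 active = pattern-corrected inhibition of lipid staining of at least 50% with the nuclear-stain viability signal not falling by more than 50%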
Jurkat NFkB inh – inhibitors of induced NF-kB luciferase reporter, primary screen, TCR NF-kB activation inhibitor project, cell-based, luminescence, uHTS; Jurkat, PMA/ionomycin-induced NF-kB luciferase reporter; inhibition, % at 4 µM; hit rate 0.53% among 330,000; AID 435003, 2010; in the data active = inhibition above about 50%
APP transl inh – inhibitors of APP translation via 5'UTR reporter, primary screen, APP 5'UTR luciferase, SH-SY5Y cells; SH-SY5Y APP 5'UTR-luciferase reporter, luminescence; inhibition, % at 2 µM; hit rate 0.82% among 190,000;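 active = inhibition above a set limit, derived from the sample mean plus 3 SD, cut at about 45% in these data; inconclusive = one replicate passes the limit while the other fails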
Of the large screens only hits and unclear results are named; the others gave an inactive call.

CCC(=O)Nc1ccc(C(=O)NNC(=O)c2cccc(C)c2)cc1	none (no result: Hep lipid drop, TAG inh, APP transl inh)
COc1cc(-c2nc(-c3ccc(NC(=O)c4ccc(Br)o4)cc3)no2)cc(OC)c1OC	TAG inh 51
C=CCOc1ccccc1CNc1cccc(F)c1	APP transl inh 56.9 (no result: TAG inh)
Cc1[nH]n(-c2ccccc2)c(=O)c1N=Nc1c(O)cc(S(=O)(=O)N(C)C)c2ccccc12	aSyn 5UTR inh 71 (no result: Hep lipid drop, APP transl inh)
O=C(CN(c1ccc(Cl)cc1)S(=O)(=O)c1ccc(Cl)c([N+](=O)[O-])c1)NCCc1ccccc1	aSyn 5UTR inh 105.8
CC12CCC(=O)N1C(C(=O)Nc1nc(-c3ccccc3Cl)cs1)CS2 (stereo unspecified)	none (no result: Hep lipid drop, APP transl inh)
O=c1c2cnn(-c3ccccc3Cl)c2ncn1Cc1cccnc1	none (no result: Hep lipid drop, TAG inh)
Cc1ccc(C(=O)n2c(N)nc3ccccc32)cc1	aSyn 5UTR inh 81 (no result: TAG inh)
CCc1cccc2c1Sc1ccccc1CC2N1CCNCC1 (stereo unspecified)	aSyn 5UTR inh 104, TAG inh 67 (no result: Hep lipid drop, APP transl inh)
CCC(=O)NC(c1ccc(OC)cc1)c1c(O)ccc2ccccc12 (stereo unspecified)	none (no result: TAG inh)
CC(=O)N(C(C)=O)c1ncc2c([nH]c3ccccc32)c1C#N	aSyn 5UTR inh 65 (no result: TAG inh)
COc1ccc(/C=N\NC(=O)c2c(C)nc3ccc(Br)cn23)cc1	aSyn 5UTR inh inconclusive, APP transl inh 89.2 (no result: Hep lipid drop, TAG inh)
COC(=O)C1=C(C)N(Cc2ccccc2)C(=NCc2cccc(Cl)c2)N[C@H]1c1cccc(F)c1	TAG inh 120.2 (no result: aSyn 5UTR inh, Hep lipid drop, APP transl inh)
O=C(CCCC(=O)OCC(Cl)=C(Cl)Cl)Nc1ccccc1	none (no result: TAG inh)
O=C(Nc1ccc(-c2nc3ncccc3o2)cc1)c1ccc(Br)o1	Hep lipid drop 56, TAG inh 69
O=C(OCc1ccccc1Cl)c1ccc(-n2cnnc2)cc1	none (no result: TAG inh)
CCn1cc(C(=O)N2CCN(c3ccc(OC)cc3)CC2)c2cc(OC)c(OC)cc2c1=O	none
COc1ccc(C(=O)n2c(-c3ccco3)nc3ccccc32)cc1	APP transl inh 50 (no result: Hep lipid drop)
COc1ccc(C2=Nn3c(nnc3-c3ccc(OC)cc3)SC2)cc1	aSyn 5UTR inh 100, APP transl inh 93 (no result: 697 NFkB inh, TAG inh, Jurkat NFkB inh)
CCc1nnc(NS(=O)(=O)c2ccc(NCc3cc(Cl)ccc3O)cc2)s1	none (no result: TAG inh, APP transl inh)
O=C(Nc1ccc(Cl)c(Cl)c1)Nc1ccc(N2CCCC2)c(S(=O)(=O)Nc2ccccc2Cl)c1	aSyn 5UTR inh 95.2
COc1ccc(C2=Nn3c(nnc3-c3ccccc3OC)SC2)cc1OC	aSyn 5UTR inh 107, TAG inh 60, APP transl inh 96 (no result: 697 NFkB inh, Hep lipid drop, Jurkat NFkB inh)
CCCCCc1cc(=O)oc2c(C(CCN3CCCCC3)c3ccc4c(c3)OCO4)c(OC)cc(OC)c12 (stereo unspecified)	TAG inh 106 (no result: APP transl inh)
CCCCCC(=O)OCc1ccc(C2=CC(=O)CC(C)(C)C2=O)cc1	none (no result: 697 NFkB inh, aSyn 5UTR inh, Hep lipid drop, Jurkat NFkB inh, APP transl inh)
CC(=O)n1cc(-c2ccncc2)c2ccccc21	APP transl inh 46.3
CC(OC(=O)c1cccc(-n2cnnn2)c1)C(=O)Nc1ccc(N(C)C)cc1 (stereo unspecified)	none (no result: Hep lipid drop, APP transl inh)
COc1cc(OC)c2cc(C(=O)N/N=C/c3cccc(OC)c3O)[nH]c2c1	TAG inh 54.8 (no result: APP transl inh)
CCn1cc(C(=O)N2CCN(c3ccc(F)cc3)CC2)c2cc(OC)c(OC)cc2c1=O	APP transl inh 47.7
Cc1ccc(C2=NS(=O)(=O)N(C)C(C(=O)NCc3ccccc3)=C2)cc1	none (no result: APP transl inh)
O=C(Cc1ccc(Cl)cc1)c1c[nH]c(C(=O)NCCCn2ccnc2)c1	none
COc1cc(C(=O)N/N=C(\C)Cc2ccccc2)cc(OC)c1OC	APP transl inh 94.3
COc1ccc(C(=O)NCc2cnn(C)c2C)cc1OC1CCN(C(C)C)CC1	none (no result: APP transl inh)
c1ccc(-n2ncc3c(N4CCCCC4)ncnc32)cc1	aSyn 5UTR inh 94.5 (no result: Hep lipid drop)
O=C1OCCC1Sc1nnc(-c2ccc(Cl)cc2Cl)o1 (stereo unspecified)	aSyn 5UTR inh 90 (no result: APP transl inh)
